Ki and inhibition data for 21 compounds are collected here from ChEMBL document CHEMBL2407035, “Identification of novel chromone based sulfonamides as highly potent and selective inhibitors of alkaline phosphatases” (Eur J Med Chem, 2013).

The target of experiment [1] is Intestinal-type alkaline phosphatase (Bos taurus, UniProt P19111). In words: Inhibition of bovine intestinal alkaline phosphatase using p-NPP as substrate treated 10 mins before substrate addition measured after 30 mins by spectrophotometric assay. An outline of the steps: (§1)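 Calf intestinal ALP (0.025 U/mL) or TNALP (0.5 U/mL) in 50 mM Tris-HCl, 5 mM MgCl₂, 0.1 mM ZnCl₂, pH 9.5 with compound (1% DMSO final), 10 min. Started with 0.5 mM p-NPP, 30 min at 37 °C, p-nitrophenolate read at 405 nm. Screened at 0.1 mM. Actives (>50%) got 8–10 dilutions, 1 mM to 10 nM, three times in triplicate. IC50 by nonlinear fit, Ki by Cheng–Prusoff.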

The target in experiment [2] is T1, Alkaline phosphatase, tissue-nonspecific isozyme (Bos taurus, UniProt P09487).
T1 sequence (P09487 whole entry): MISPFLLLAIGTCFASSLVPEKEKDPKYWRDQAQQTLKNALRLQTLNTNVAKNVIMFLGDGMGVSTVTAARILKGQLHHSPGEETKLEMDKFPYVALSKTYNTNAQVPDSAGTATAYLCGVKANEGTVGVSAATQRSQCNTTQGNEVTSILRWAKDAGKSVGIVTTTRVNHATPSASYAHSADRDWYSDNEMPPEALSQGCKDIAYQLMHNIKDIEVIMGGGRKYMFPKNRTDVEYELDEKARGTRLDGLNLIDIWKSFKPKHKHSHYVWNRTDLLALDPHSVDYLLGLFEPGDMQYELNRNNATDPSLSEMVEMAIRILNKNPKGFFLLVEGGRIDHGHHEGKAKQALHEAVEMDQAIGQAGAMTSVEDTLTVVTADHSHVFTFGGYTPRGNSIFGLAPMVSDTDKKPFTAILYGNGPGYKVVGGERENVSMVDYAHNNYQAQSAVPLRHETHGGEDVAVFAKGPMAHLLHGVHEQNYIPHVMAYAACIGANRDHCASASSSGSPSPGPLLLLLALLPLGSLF
In words: Inhibition of bovine kidney […] alkaline phosphatase using p-NPP as substrate treated 10 mins before substrate addition measured after 30 mins by spectrophotometric assay. An outline of the steps: as §1

Experiment [3] can be described thus: Inhibition of porcine kidney […] alkaline phosphatase using p-NPP as substrate treated 10 mins before substrate addition measured after 30 mins by spectrophotometric assay. More on the design: species or system Sus scrofa. An outline of the steps:
as §1

Experiment [4] concerns the target 5'-nucleotidase (Homo sapiens) (UniProt P21589). The experiment is described as follows: Inhibition of human Ecto-5'-NT expressed in african green monkey COS7 cells using AMP as substrate at 0.1 mM preincubated for 10 mins measured after 10 mins. The format is cell-based. The following applies: COS-7. An outline of the steps: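 Human ecto-5'-NT from membrane extracts of transfected COS-7 cells (6.94 µg/mL). Preincubated with compound 10 min at 37 °C in 10 mM Hepes, 2 mM MgCl₂, 1 mM CaCl₂, pH 7.4. Started with 500 µM AMP, 10 min at 37 °C, stopped at 99 °C for 20 min. Adenosine quantified by capillary electrophoresis, UV at 260 nm, with <10% substrate conversion.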

Experiment [5] deals with Intestinal-type alkaline phosphatase (Bos taurus) (UniProt P19111). The experiment is described as follows: Competitive inhibition of bovine intestinal alkaline phosphatase using p-NPP as substrate by Double-reciprocal plot analysis. An outline of the steps:
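Calf intestinal ALP kinetics: initial velocities measured with 4-NPP at 0.01-1 mM and inhibitor at 0, 100 and 300 nM. Double-reciprocal plots (1/[S] vs 1/v) were used to assign the inhibition mode. Buffer is 50 mM Tris-HCl, 5 mM MgCl₂, 0.1 mM ZnCl₂, pH 9.5, read at 405 nm.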

Active and inactive are the calls of the source. The rule behind the calls is not given here.

5'-nucleotidase (Homo sapiens), sequence (P21589 whole entry): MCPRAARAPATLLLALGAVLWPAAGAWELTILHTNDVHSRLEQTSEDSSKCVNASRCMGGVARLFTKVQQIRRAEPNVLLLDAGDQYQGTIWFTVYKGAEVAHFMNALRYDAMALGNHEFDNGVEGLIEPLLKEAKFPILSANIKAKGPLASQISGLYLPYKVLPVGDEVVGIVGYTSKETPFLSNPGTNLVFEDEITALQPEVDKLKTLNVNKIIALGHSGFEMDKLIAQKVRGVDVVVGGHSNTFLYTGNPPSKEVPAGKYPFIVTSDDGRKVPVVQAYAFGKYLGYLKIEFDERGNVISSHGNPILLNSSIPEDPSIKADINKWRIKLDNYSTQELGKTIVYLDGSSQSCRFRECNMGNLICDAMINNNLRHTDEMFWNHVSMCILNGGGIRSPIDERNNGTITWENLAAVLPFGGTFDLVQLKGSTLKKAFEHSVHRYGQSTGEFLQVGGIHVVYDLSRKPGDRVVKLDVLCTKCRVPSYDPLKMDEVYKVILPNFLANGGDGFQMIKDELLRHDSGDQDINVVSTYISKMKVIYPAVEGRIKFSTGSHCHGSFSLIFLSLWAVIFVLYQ
Intestinal-type alkaline phosphatase, sequence (P19111 whole entry): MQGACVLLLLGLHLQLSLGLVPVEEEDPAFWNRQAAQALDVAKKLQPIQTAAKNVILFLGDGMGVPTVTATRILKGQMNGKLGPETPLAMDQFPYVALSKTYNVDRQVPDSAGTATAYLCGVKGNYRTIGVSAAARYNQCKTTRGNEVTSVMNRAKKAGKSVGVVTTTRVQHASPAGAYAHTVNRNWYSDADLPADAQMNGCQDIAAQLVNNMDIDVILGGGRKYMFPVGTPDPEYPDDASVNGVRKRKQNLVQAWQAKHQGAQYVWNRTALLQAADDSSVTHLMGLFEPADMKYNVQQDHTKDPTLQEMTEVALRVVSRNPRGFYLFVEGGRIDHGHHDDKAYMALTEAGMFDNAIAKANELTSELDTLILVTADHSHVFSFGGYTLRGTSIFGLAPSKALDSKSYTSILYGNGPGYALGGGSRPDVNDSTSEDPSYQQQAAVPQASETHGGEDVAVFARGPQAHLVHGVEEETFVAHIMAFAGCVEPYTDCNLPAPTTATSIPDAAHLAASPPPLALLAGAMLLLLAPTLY
Intestinal-type alkaline phosphatase (Bos taurus), sequence (P19111 20-506 limits assumed): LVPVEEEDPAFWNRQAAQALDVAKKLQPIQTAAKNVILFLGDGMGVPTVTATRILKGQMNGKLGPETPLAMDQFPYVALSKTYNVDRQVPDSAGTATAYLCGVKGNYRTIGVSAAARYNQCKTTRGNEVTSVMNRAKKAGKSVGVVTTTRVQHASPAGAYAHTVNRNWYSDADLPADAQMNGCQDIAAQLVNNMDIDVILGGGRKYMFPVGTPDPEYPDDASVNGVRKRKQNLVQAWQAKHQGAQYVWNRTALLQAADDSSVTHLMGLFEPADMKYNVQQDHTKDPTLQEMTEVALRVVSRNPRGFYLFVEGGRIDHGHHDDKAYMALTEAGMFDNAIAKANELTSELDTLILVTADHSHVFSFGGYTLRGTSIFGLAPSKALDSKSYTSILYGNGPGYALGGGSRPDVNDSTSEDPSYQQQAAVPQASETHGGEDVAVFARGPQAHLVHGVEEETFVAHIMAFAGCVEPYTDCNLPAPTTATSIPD

Usually Ki stands for the equilibrium dissociation constant of an inhibitor or competing ligand from its target. A word on the inhibition: it is the relative decrease from the control value, in per cent. Consider `O=c1c(C2Nc3ccccc3S(=O)(=O)N2)coc2ccc(F)cc12` (centres undefined), for which the Ki in experiment [1] was 0.78 µM; in experiment [2] it was 43 µM; in experiment [3], 2.8 µM. Further, the inhibition in experiment [4] was 0%.

Consider `CCOC1Oc2ccccc2C(=O)/C1=C\Nc1ccc(S(N)(=O)=O)cc1` (centres undefined), for which the Ki in experiment [1] amounted to 90.6 µM; in experiment [2], 6.8 µM; in experiment [3], 10.9 µM. The inhibition in experiment [4] was 5.7%.

With `CCOC1Oc2ccccc2C(=O)/C1=C/Nc1ccc(S(=O)(=O)Nc2cc(OC)nc(OC)n2)cc1` (centres undefined), the Ki in experiment [1] came to 7.8 µM; in experiment [2], 23 µM; in experiment [3], 35.4 µM. In experiment [4], this compound registered an inhibition of 0%.

Take `O=c1c(C2Nc3ccccc3S(=O)(=O)N2)coc2ccc(Br)cc12` (centres undefined): in experiment [5], the inhibition result is “Active”. Moreover, the values for the inhibition constant (Ki) in experiment [1] and in experiment [2] were 0.021 µM and 0.13 µM, respectively. In experiment [4], this compound yielded an inhibition of 0%.

As for `CCOC1Oc2ccccc2C(=O)/C1=C/Nc1ccc(S(=O)(=O)Nc2ccc(OC)nn2)cc1` (centres undefined), the inhibition constant Ki turned out to be 7.8 µM in experiment [1], 38 µM in experiment [2] and 52.5 µM in experiment [3]. In addition, the inhibition in experiment [4] worked out at 0%.

With `CCOC1Oc2ccc(Br)cc2C(=O)/C1=C\Nc1ccc(S(N)(=O)=O)cc1` (centres undefined), the Ki in experiment [1] turned out to be 0.41 µM; in experiment [2], 48 µM; in experiment [3], 44.6 µM. Moreover, the inhibition in experiment [4] worked out at 52%.

Take `CCOC1Oc2ccc(Br)cc2C(=O)/C1=C\Nc1cccc(S(N)(=O)=O)c1` (centres undefined): the Ki was 8.7 µM in experiment [1], 44 µM in experiment [2] and 51.3 µM in experiment [3]. The same compound displayed an inhibition in experiment [4] of 0%.

As for `CCOC1Oc2c(Br)cc(Br)cc2C(=O)/C1=C\Nc1cccc(S(N)(=O)=O)c1` (centres undefined), the Ki in experiment [1] stood at 0.8 µM; in experiment [2], 26 µM; in experiment [3], 67.9 µM. The compound further had an inhibition in experiment [4] of 54%.

`CCOC1Oc2ccc(F)cc2C(=O)/C1=C\Nc1cccc(S(N)(=O)=O)c1` (centres undefined): the Ki was determined as 17.1 µM in experiment [1], 18 µM in experiment [2] and 19.9 µM in experiment [3]. Further, the inhibition in experiment [4] is 0%.

For `CCOC1Oc2ccc(CC)cc2C(=O)/C1=C\Nc1cccc(S(N)(=O)=O)c1` (centres undefined), the Ki came to 2.1 µM in experiment [1], 16.8 µM in experiment [2] and 20.1 µM in experiment [3]. Moreover, in experiment [4], the inhibition is 30%.

Regarding `CCOC1Oc2ccccc2C(=O)/C1=C\Nc1cccc(S(N)(=O)=O)c1` (centres undefined), the figures for the Ki in experiment [1], in experiment [2] and in experiment [3] were 33.5 µM, 41 µM and 41.7 µM, respectively. For the same compound, the inhibition in experiment [4] worked out at 0%.

As for `CCOC1Oc2ccc(CC)cc2C(=O)/C1=C\Nc1ccccc1S(N)(=O)=O` (centres undefined), the Ki turned out to be 0.4 µM in experiment [1], 29 µM in experiment [2] and 18 µM in experiment [3]. Moreover, in experiment [4], the inhibition was found to be 4%.

For the compound `CCOC1Oc2ccc(Br)cc2C(=O)/C1=C/Nc1ccc(S(=O)(=O)Nc2ccccn2)cc1` (centres undefined), the Ki came to 9.3 µM in experiment [1], 74 µM in experiment [2] and 73.6 µM in experiment [3]. This compound gave an inhibition in experiment [4] of 0%.

As to `CCOC1Oc2c(Br)cc(Br)cc2C(=O)/C1=C\Nc1ccc(S(N)(=O)=O)cc1` (centres undefined), the Ki in experiment [1] turned out to be 5.1 µM; in experiment [2] it was 63 µM; in experiment [3], 55.3 µM. Further, in experiment [4], the inhibition came to 43%.

Regarding `CCOC1Oc2c(Br)cc(Br)cc2C(=O)/C1=C\Nc1ccccc1S(N)(=O)=O` (centres undefined), the Ki came out at 0.2 µM in experiment [1], 29 µM in experiment [2] and 11.7 µM in experiment [3]. The compound also yielded an inhibition in experiment [4] of 63%.

For `CCOC1Oc2ccc(CC)cc2C(=O)/C1=C\Nc1ccc(S(N)(=O)=O)cc1` (centres undefined), the Ki stood at 2.6 µM in experiment [1], 60 µM in experiment [2] and 68.8 µM in experiment [3]. The compound also returned an inhibition in experiment [4] of 13%.

Consider `CCOC1Oc2ccc(F)cc2C(=O)/C1=C/Nc1ccc(S(=O)(=O)Nc2nnc(C)s2)cc1` (centres undefined), for which the Ki was 0.01 µM in experiment [1], 21 µM in experiment [2] and 31.8 µM in experiment [3]. In addition, the inhibition in experiment [4] is 0%.

`CCOC1Oc2ccc(F)cc2C(=O)/C1=C\Nc1ccc(S(N)(=O)=O)cc1` (centres undefined): the Ki worked out at 1.43 µM in experiment [1], 220 µM in experiment [2] and 66.8 µM in experiment [3]. Further, in experiment [4], the inhibition worked out at 16%.

On to `O=c1c(C2Nc3ccccc3S(=O)(=O)N2)coc2ccccc12` (centres undefined), for which the Ki is 0.049 µM in experiment [1], 27 µM in experiment [2] and 21.3 µM in experiment [3]. Moreover, the inhibition in experiment [4] stood at 0%.

As for `CCOC1Oc2ccccc2C(=O)/C1=C/Nc1ccc(S(=O)(=O)Nc2nnc(C)s2)cc1` (centres undefined), the inhibition constant (Ki) was 0.085 µM in experiment [1], 0.25 µM in experiment [2] and 0.079 µM in experiment [3]. The inhibition in experiment [4] was 26%.

On to `CCOC1Oc2ccccc2C(=O)/C1=C/Nc1ccc(S(=O)(=O)Nc2ccccn2)cc1` (centres undefined), for which the Ki was 0.41 µM in experiment [1], 22 µM in experiment [2] and 21.2 µM in experiment [3]. In experiment [4], this compound came in with an inhibition of 0%.
